{
  "source": "paper PMC6287576",
  "about": "(International Journal for Parasitology: Drugs and Drug …, 2018)",
  "key": {"[1]": {"test_system": "recombinant A. suum N-AChR", "details": "ref Zheng et al., 2017; cited from earlier work"}, "[2]": {"biological_target": "T1, C. elegans N-AChR (ACR-16) (Caenorhabditis elegans, UniProt P48180)", "T1 sequence (P48180 20-498)": "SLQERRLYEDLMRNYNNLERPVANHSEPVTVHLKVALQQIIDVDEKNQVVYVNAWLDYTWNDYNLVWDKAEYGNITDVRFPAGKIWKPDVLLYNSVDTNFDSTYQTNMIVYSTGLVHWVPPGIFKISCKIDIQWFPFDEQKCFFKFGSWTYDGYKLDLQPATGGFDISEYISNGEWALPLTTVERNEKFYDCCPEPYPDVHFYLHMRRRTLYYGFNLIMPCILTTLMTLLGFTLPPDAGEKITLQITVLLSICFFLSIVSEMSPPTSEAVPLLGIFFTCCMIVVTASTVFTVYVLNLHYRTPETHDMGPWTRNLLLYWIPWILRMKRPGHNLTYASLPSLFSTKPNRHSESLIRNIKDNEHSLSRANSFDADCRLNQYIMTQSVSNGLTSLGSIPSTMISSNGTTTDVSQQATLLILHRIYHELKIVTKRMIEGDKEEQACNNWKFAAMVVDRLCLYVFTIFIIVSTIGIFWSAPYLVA", "assay": "Two-electrode voltage-clamp, Cel-N-AChR in Xenopus oocytes", "type": "cell-based", "details": "for Hill slope: Cel N-AChR"}, "[3]": {"biological_target": "T2, P. equorum N-AChR (ACR-16) (Parascaris equorum, UniProt A0A3S9VMQ8)", "T2 sequence (A0A3S9VMQ8 25-504)": "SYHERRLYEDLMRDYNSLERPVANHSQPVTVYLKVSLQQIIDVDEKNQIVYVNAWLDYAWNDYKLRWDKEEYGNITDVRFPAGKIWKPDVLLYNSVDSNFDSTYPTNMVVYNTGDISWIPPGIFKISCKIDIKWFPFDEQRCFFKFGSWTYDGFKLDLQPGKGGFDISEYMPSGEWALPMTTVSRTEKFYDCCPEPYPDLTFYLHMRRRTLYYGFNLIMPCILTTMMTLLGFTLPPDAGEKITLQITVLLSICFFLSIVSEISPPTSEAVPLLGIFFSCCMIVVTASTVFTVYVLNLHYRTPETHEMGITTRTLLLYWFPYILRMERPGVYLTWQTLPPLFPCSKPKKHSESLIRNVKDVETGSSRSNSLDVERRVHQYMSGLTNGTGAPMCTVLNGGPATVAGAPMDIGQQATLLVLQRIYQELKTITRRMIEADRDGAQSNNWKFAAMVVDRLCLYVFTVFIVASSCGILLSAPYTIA", "assay": "Two-electrode voltage-clamp, Peq-N-AChR in Xenopus oocytes", "type": "cell-based", "details": "for Hill slope: Peq N-AChR; for current elicited by perfusion: Peq-N-AChR, 100 μM"}, "[4]": {"test_system": "C. elegans lev-8 (ok1519) mutant lacking L-AChR", "assay": "C. elegans paralysis assay, lev-8 mutant", "set-up": "species or system Caenorhabditis elegans", "details": "agar plate containing 31 mM drug, 15-60 min"}, "[5]": {"test_system": "C. elegans Bristol N2 (wild type)", "assay": "C. elegans paralysis assay, N2", "set-up": "species or system Caenorhabditis elegans", "details": "agar plate containing 31 mM drug, 15-60 min"}, "[6]": {"test_system": "H. contortus L-AChR-2", "assay": "Two-electrode voltage-clamp, Hco-L-AChR-2 in Xenopus oocytes", "type": "cell-based, Haemonchus contortus", "details": "100 μM"}, "[7]": {"test_system": "C. elegans acr-16 (ok789) mutant lacking N-AChR", "assay": "C. elegans paralysis assay, acr-16 mutant", "set-up": "species or system Caenorhabditis elegans", "details": "agar plate containing 31 mM drug, 15-60 min"}, "[8]": {"test_system": "H. contortus L3 larvae, Lev/Pyr/Ivm multi-resistant Kokstad isolate", "assay": "Automated larval migration assay", "set-up": "species or system Haemonchus contortus", "details": "for IC50: Haemonchus contortus, read-out: IC50 (L3 migration, ALMA); for resistance factor between Kok and Wey: based on respective ALMA IC50 values"}, "[9]": {"test_system": "H. contortus L-AChR-1", "assay": "Two-electrode voltage-clamp, Hco-L-AChR-1 in Xenopus oocytes", "type": "cell-based, Haemonchus contortus", "details": "100 μM"}, "[10]": {"test_system": "C. elegans L-AChR", "assay": "Two-electrode voltage-clamp, Cel-L-AChR in Xenopus oocytes", "type": "cell-based, Caenorhabditis elegans", "details": "100 μM"}, "[11]": {"test_system": "H. contortus L3 larvae, anthelmintic-susceptible Weybridge isolate", "assay": "Automated larval migration assay", "details": "Haemonchus contortus, read-out: IC50 (L3 migration, ALMA)"}, "[12]": {"test_system": "C. elegans L-AChR", "details": "recombinant C. elegans L-AChR in Xenopus oocytes; ref Boulin et al., 2008; cited from earlier work"}, "[13]": {"test_system": "H. contortus Weybridge isolate (eggs)", "assay": "Egg hatch assay, Weybridge isolate", "set-up": "species or system Haemonchus contortus", "details": "triplicate", "method_in_brief": "(§1)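 Benzimidazole test compound applied to eggs of each sheep-passaged isolate to establish benzimidazole susceptibility or resistance status. Method followed a published egg hatch protocol. ED50 reported in μg/ml, from triplicate tests.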"}, "[14]": {"test_system": "H. contortus Kokstad isolate (eggs)", "assay": "Egg hatch assay, Kokstad isolate", "set-up": "species or system Haemonchus contortus", "details": "triplicate", "method_in_brief": "as §1"}},
  "note": "Where a name gives a salt, the structure may show the parent alone.",
  "data": [
    {"molecule": "C#Cc1cncc([C@@H]2CCCCN2)c1", "note": "[(S)-5-ethynyl-anabasine]", "values": [
      {"measurement": "agonist potency", "setting": "[1]", "result": "higher agonist potency than other nicotine alkaloids"}
    ]},
    {"molecule": "CC(=O)OCC[N+](C)(C)C", "note": "[Acetylcholine, Acetylcholine chloride]", "values": [
      {"measurement": "EC50", "setting": "[2]", "result": "22 ± 1.2", "unit": "µM"},
      {"measurement": "Hill slope", "setting": "[2]", "result": "2.1 ± 0.4"},
      {"measurement": "current elicited by perfusion", "setting": "[2]; Cel-N-AChR, 100 μM", "result": "robust currents in the μA range"},
      {"measurement": "Hill slope", "setting": "[3]", "result": "2.0 ± 0.2"},
      {"measurement": "current elicited by perfusion", "setting": "[3]", "result": "robust currents in the μA range"}
    ]},
    {"molecule": "c1cncc([C@@H]2CCCCN2)c1", "note": "[Anabasine, anabasine]", "values": [
      {"measurement": "effect on motility (paralysis)", "setting": "[4]", "result": "affected"},
      {"measurement": "effect on motility (paralysis)", "setting": "[5]", "result": "affected"},
      {"measurement": "response of oocytes", "setting": "[6]", "result": "very small currents on few oocytes"},
      {"measurement": "effect on motility (paralysis)", "setting": "[7]", "result": "significantly less sensitive"},
      {"measurement": "EC50", "setting": "[2]", "result": "27.5 ± 0.9", "unit": "µM"},
      {"measurement": "Hill slope", "setting": "[2]", "result": "2.4 ± 0.4"},
      {"measurement": "current elicited by perfusion", "setting": "[2]; Cel-N-AChR, 100 μM", "result": "very similar currents as for Nic"},
      {"measurement": "EC50", "setting": "[3]", "result": "1.7 ± 0.1", "unit": "µM"},
      {"measurement": "Hill slope", "setting": "[3]", "result": "1.8 ± 0.2"},
      {"measurement": "current elicited by perfusion", "setting": "[3]", "result": "very similar currents as for Nic"},
      {"measurement": "IC50", "setting": "[8]", "result": "141 ± 6.9", "unit": "µM"},
      {"measurement": "response of oocytes", "setting": "[9]", "result": "failed to induce significant response"},
      {"measurement": "response of oocytes", "setting": "[10]", "result": "failed to induce significant response"},
      {"measurement": "IC50", "setting": "[11]", "result": "179 ± 7.9", "unit": "µM"}
    ]},
    {"molecule": "c1ccc([C@H]2CN3CCSC3=N2)cc1", "note": "[Levamisole, (−)-tetramisole hydrochloride]", "values": [
      {"measurement": "IC50", "setting": "[8]", "result": "14 ± 0.35", "unit": "µM"},
      {"measurement": "resistance factor between Kok and Wey", "setting": "[8]", "result": 12.3},
      {"measurement": "IC50", "setting": "[11]", "result": "1.14 ± 0.03", "unit": "µM"},
      {"measurement": "sensitivity of recombinant receptor", "setting": "[12]", "result": "sensitive"}
    ]},
    {"molecule": "CN1CCC[C@H]1c1cccnc1", "note": "[Nicotine, (−)-nicotine hydrogen tartrate]", "values": [
      {"measurement": "effect on motility (paralysis)", "setting": "[4]", "result": "affected"},
      {"measurement": "effect on motility (paralysis)", "setting": "[5]", "result": "affected"},
      {"measurement": "response of oocytes", "setting": "[6]", "result": "responded robustly"},
      {"measurement": "effect on motility (paralysis)", "setting": "[7]", "result": "significantly less sensitive"},
      {"measurement": "EC50", "setting": "[2]", "result": "15.1 ± 1.3", "unit": "µM"},
      {"measurement": "Hill slope", "setting": "[2]", "result": "2.2 ± 0.2"},
      {"measurement": "% of ACh response", "setting": "[2]; Cel-N-AChR, 100 μM", "result": "79.5 ± 7.5", "unit": "%"},
      {"measurement": "EC50", "setting": "[3]", "result": "2.9 ± 0.5", "unit": "µM"},
      {"measurement": "Hill slope", "setting": "[3]", "result": "1.7 ± 0.2"},
      {"measurement": "Emax at 100 µM", "setting": "[3]; read-out: % of ACh response", "result": "96.6 ± 9.2", "unit": "%"},
      {"measurement": "IC50", "setting": "[8]", "result": "1170 ± 67.7", "unit": "µM"},
      {"measurement": "response of oocytes", "setting": "[9]", "result": "failed to induce significant response"},
      {"measurement": "response of oocytes", "setting": "[10]", "result": "failed to induce significant response"},
      {"measurement": "IC50", "setting": "[11]", "result": "611 ± 55.1", "unit": "µM"},
      {"measurement": "sensitivity of recombinant receptor", "setting": "[12]", "result": "insensitive"}
    ]},
    {"molecule": "CN1CCCN=C1/C=C/c1cccs1", "note": "[Pyrantel, pyrantel citrate]", "values": [
      {"measurement": "IC50", "setting": "[8]", "result": "18.5 ± 1.32", "unit": "µM"},
      {"measurement": "resistance factor between Kok and Wey", "setting": "[8]", "result": 23.9},
      {"measurement": "IC50", "setting": "[11]", "result": "0.77 ± 0.01", "unit": "µM"}
    ]},
    {"molecule": "c1ccc2[nH]c(-c3cscn3)nc2c1", "note": "[TBZ, thiabendazole]", "values": [
      {"measurement": "ED50 (egg hatch assay)", "setting": "[13]", "result": "0.024 ± 0.001", "unit": "µg/mL"},
      {"measurement": "ED50 (egg hatch assay)", "setting": "[14]", "result": "0.437 ± 0.205", "unit": "µg/mL"}
    ]},
    {"molecule": "(±)-nornicotine", "values": [
      {"measurement": "effect on motility (paralysis)", "setting": "[4]", "result": "affected"},
      {"measurement": "effect on motility (paralysis)", "setting": "[5]", "result": "affected"},
      {"measurement": "response of oocytes", "setting": "[6]", "result": "very small currents on few oocytes"},
      {"measurement": "effect on motility (paralysis)", "setting": "[7]", "result": "significantly less sensitive"},
      {"measurement": "Hill slope", "setting": "[2]", "result": "2.7 ± 0.4"},
      {"measurement": "current elicited by perfusion", "setting": "[2]; Cel-N-AChR, 100 μM", "result": "very similar currents as for Nic"},
      {"measurement": "Hill slope", "setting": "[3]", "result": "1.9 ± 0.3"},
      {"measurement": "current elicited by perfusion", "setting": "[3]", "result": "very similar currents as for Nic"},
      {"measurement": "response of oocytes", "setting": "[9]", "result": "failed to induce significant response"},
      {"measurement": "response of oocytes", "setting": "[10]", "result": "failed to induce significant response"}
    ]},
    {"molecule": "ivermectin", "values": [
      {"measurement": "resistance factor between Kok and Wey", "setting": "[8]", "result": 15.1}
    ]}
  ]
}
